The whole screen tested about 360,000 compounds, of which about 1,500 (0.42%) were called active. For the sample, actives were picked, then their nearest neighbours and some compounds at random. Unmarked numbers belong to inactive results.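 Rule for the calls: active = inhibition above a per-plate cutoff of the control wells' mean inhibition plus 3 SD (cut at about 5.5% in these data); inactive = the rest.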
system: methionyl-tRNA synthetase (Trypanosoma brucei brucei); test: inhibition of trypanosome methionyl-tRNA synthetase – biochemical, luminescence, primary screen (AID 624268);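 note: 0% = DMSO wells median and 100% = median of wells with control inhibitor compound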; details: purified T. brucei MetRS, ATP depletion, Kinase-Glo luminescence; at 11.9 µM; hits give high values
In short: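 Measured by: Kinase-Glo luciferase luminescence reporting remaining unconsumed ATP. Material: purified T. brucei MetRS enzyme. Doses: 11.9 µM compound single dose, 0.9% DMSO. Medium: HEPES buffer containing pyrophosphatase, BSA, spermine, DTT. Times: 15 min preincubation, 2 h reaction, all 25 °C. Reagent: methionine, ATP and bulk E. coli tRNA.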

SMILES | inhibition
Cc1ccc(C(O)c2ncc(-c3ccccc3F)[nH]2)cc1F (centres undefined) | -0.2%
COc1ccc(CCN2CC(C(=O)OCC(=O)NCc3ccccc3Cl)CC2=O)cc1OC (centres undefined) | 0.43%
CC1(C(=O)NS(=O)(=O)c2cccc(F)c2)CCN1C(=O)c1cccc2ccccc12 (centres undefined) | -0.25%
Cc1ccc(N2C(=O)CC(NCc3ccc4c(c3)OCO4)C2=O)cc1Cl (centres undefined) | 12.1% (active)
CCOC(=O)CSc1nc2ccc(C)cc2n2cnnc12 | -0.42%
COc1ccc(C2CC(c3ccc(Cl)cc3Cl)Nc3nc(N)nn32)cc1OC (centres undefined) | 9.33% (active)
O=C(Nc1ccc(S(=O)(=O)Nc2ncccn2)cc1)c1cncc(Br)c1 | 64.2% (active)
Cc1ccc(NCc2n[nH]c(=S)n2-c2ccccc2)cc1Cl | -0.41%
O=c1c2ccccc2nc2n1C(CSCc1cccc(C(F)(F)F)c1)CS2 (centres undefined) | -1%
COc1ccccc1OCC(=O)Nc1c2c(nn1-c1ccc(F)cc1)CS(=O)(=O)C2 | 0.18%
O=C1CC(C(=O)O)NC(=S)N1 (centres undefined) | 0.05%
COc1ccccc1-n1c(SCC(=O)Nc2ccc(Cl)cc2)nc(O)c(Cc2ccccc2)c1=O | 55.1% (active)
O=C(NCCN1CCOCC1)Nc1cccc(Cl)c1 | 0.46%
COc1ccc(-c2[nH]ncc2/C=N/NC(=O)c2cc(Br)ccc2O)c(OC)c1 | 5.88% (active)
COC(=O)c1c(CCl)noc1C(=O)NC(C)C | -0.34%
Cc1nn(Cc2ccccc2)c(C)c1C(=O)NCCCN1CCCC1=O | -0.02%
Cc1ccc(S(=O)(=O)c2c[nH]c3ccc(C)cc3c2=O)cc1 | 8.92% (active)
Cc1c(NC(=O)CCC2CCCCC2)cc(C(=O)N2CCOCC2)cc1[N+](=O)[O-] | -2.05%
Cc1ccc(S(=O)(=O)N2CCN(C(=O)c3ccc(-n4cncn4)c([N+](=O)[O-])c3)CC2)cc1 | 1.45%
O=S(=O)(NCc1ccc(Cl)cc1Cl)c1cccs1 | 18.5% (active)
O=C(CCCN1CCc2[nH]c3ccc(F)cc3c2C1)c1ccc(F)cc1 | 0.35%
Cc1ccc(S(=O)(=O)Nc2nc(CN3CCOCC3)nc3sc(C)c(C)c23)cc1 | -0.08%
Fc1ccc(NC(=S)N2CCc3[nH]c4ccccc4c3C2)cc1 | 9.22% (active)
N#CCc1c[nH]c2ccc([N+](=O)[O-])cc12 | -0.24%
Cn1nc(-c2ccc(Cl)cc2)c2cc(C(=O)NCc3ccco3)sc21 | 2.08%

SMILES | inhibition
Cc1ccc2[nH]cc(CCCN3C(=O)c4ccccc4C3=O)c2c1 | -0.1%
CCCCCCCC[n+]1cccc(C(=O)N2c3c(nc(N)[nH]c3=O)NC(C)C2C)c1 (centres undefined) | 14.2% (active)
CCSc1nsc(NC(=O)Nc2cccc(C(C)=O)c2)n1 | -0.36%
O=C(CSc1nnc(-c2c[nH]c3ccccc23)n1-c1ccc(F)cc1)NCc1ccco1 | 3.05%
CN(C)CCn1c(=S)[nH]c2ccc(Cl)cc2c1=O | 0.6%
CCCn1c(SCC(=O)Nc2ccc(C)c(S(=O)(=O)N3CCOCC3)c2)n[nH]c1=O | -1.6%
CC(C)(CNC(=O)c1cc(=O)[nH]c2ccccc12)N1CCOCC1 | 0.28%
O=C(c1ccc(NS(=O)(=O)c2ccc3[nH]c(=O)[nH]c3c2)cc1)N1CCCCC1 | -0.5%
Cc1ccc(C2CC(c3cccc(Br)c3)n3nc(N)nc3N2)cc1 (centres undefined) | -0.23%
OC(c1ccc(Cl)cc1)c1ncc(-c2ccc(Cl)cc2)[nH]1 (centres undefined) | 2.49%
CCc1ccc(S(=O)(=O)NCC(O)COc2ccc(OC)cc2)cc1 (centres undefined) | -0.05%
NS(=O)(=O)c1ccc(CCNC(=O)Nc2ccc(Cl)cc2)cc1 | 26.5% (active)
CC(=O)Nc1cc(-c2cccc(CO)c2)cn2c(-c3cccc(C(F)(F)F)c3)cnc12 | -0.15%
CCCc1nnc(NC(=O)CCC(=O)NC2CC2)s1 | 0.11%
O=C(NCCN1CCOCC1)c1ccccc1N1C(=O)[C@@H]2Cc3c([nH]c4ccccc34)C(c3cccc(Cl)c3)N2C1=O (some centres undefined) | 11.4% (active)
O=C(CCCOc1ccc(Cl)cc1Cl)NNC(=O)C1CCC1 | 1.44%
CC(CCN1CCN=C1N(C)C)c1ccccc1 (centres undefined) | -0.2%
O=C(Cc1ccc(S(=O)(=O)N2CCOCC2)s1)NCCOc1ccccc1F | -0.22%
CC(C)(C)n1cnnc1Sc1ccc([N+](=O)[O-])cn1 | -0.07%
CCOc1ccc2c(c1)c(=O)c(S(=O)(=O)c1ccc(C)cc1)cn2CC | -0.11%
O=C(/C(=N\O)n1cncn1)c1ccc(Br)cc1Br | 17.9% (active)
CC(C)(C)c1ccc(/C=C2\SC(=O)N=C2N)cc1 | 19.9% (active)
COc1cccc(NC(=O)CN(C)C(=O)c2cc(C3CC3)nn2-c2ccccc2)c1 | -0.11%
Brc1cnc2ccccc2c1N1CCCCC1 | -0.62%
COCCCNCCOCCOc1ccc(Cl)cc1Br | 1.56%

SMILES | inhibition
CCOc1ccc(NC(=O)CSc2nc3c(c(=O)n2-c2ccccc2OC)SCC3)cc1 | -0.23%
Cc1c(O)c(C)c2c(c1O)C(=O)C[C@@H](c1ccccc1)O2 | 1.18%
Clc1ccc(-c2cc(-c3ccccn3)on2)c(Cl)c1 | 0.55%
CCN1CCCC1CNc1ncnc2c1[nH]c1ccc(F)cc12 (centres undefined) | 30.4% (active)
Cc1ccc(-c2csc(C(C#N)=C(O)CN3CCN(C(=O)c4ccco4)CC3)n2)cc1 | -0.54%
COc1cccc(C(CC(=O)NCCN2CCOCC2)NS(=O)(=O)c2ccc(C)cc2)c1OC (centres undefined) | -0.3%
O=C(CSCC(=O)Nc1cccc([N+](=O)[O-])c1)Nc1ccccc1 | 8.16% (active)
CC(C)C1C2=C(CC(C)(C)CC2=O)ON1c1ccccc1 (centres undefined) | 0.41%
NC(=O)CC[C@@H]1NC(=O)[C@@H]2CCCN2C(=O)c2cc([N+](=O)[O-])cc(F)c2NCCC[C@@H](C(N)=O)NC1=O | -0.23%
COc1cccc(NC(=O)N2CCC(NC(=O)C(Cc3cccc(C)c3)NC(C)=O)CC2)c1 (centres undefined) | -0.33%
O=C(NCc1cccc(CNC(=O)Nc2cccc(O)c2)c1)Nc1cccc(O)c1 | 8.03% (active)
CCOc1cc(NC(=S)NCCCN(C)C)c(OCC)cc1NC(=O)C1CC1 | -0.32%
COCc1nnc(NC(=O)CS(=O)(=O)Cc2ccccc2)s1 | 0.23%
O=C(Cn1c(-c2cscn2)nc2ccccc21)Nc1ccc(Cl)cc1 | 4.33%
CC(C)Oc1ccc(Cc2n[nH]c(=S)n2Cc2ccccc2)cc1Cl | -0.26%
S=c1[nH]nc(CSCc2ccc(Cl)cc2Cl)n1-c1ccccc1 | 6.2% (active)
CCNS(=O)(=O)c1ccc(NC(=O)c2cncc(Br)c2)cc1 | -0.64%
CCc1c(C)n([O-])c2c([n+]1=O)CCCCC2 | -0.95%
Cc1cccc(N2CCN(C(c3ccc(N(C)C)cc3)c3nnnn3C(C)(C)C)CC2)c1C (centres undefined) | -1.18%
O=C(O)c1ccc(NS(=O)(=O)c2ccc3c(c2)C(=O)c2cc(S(=O)(=O)Nc4ccc(C(=O)O)cc4)ccc2-3)cc1 | 5.69% (active)
CCCn1nc(C(=O)NNC(=O)CSCC(=O)Nc2cc(C)on2)c2ccccc2c1=O | -0.27%
O=C(c1cccs1)C1C(c2ccc(Br)cc2)NC(=S)NC1(O)C(F)(F)F (centres undefined) | 0.24%
CN(CC(=O)NCCc1ccc(S(N)(=O)=O)cc1)CC(=O)Nc1ccc(Cl)cc1 | -0.04%
C=CCC(Nc1ccccc1)c1cccc(OC)c1OC (centres undefined) | 0.2%
c1ccc(CCc2ccccn2)cc1 | -0.47%

SMILES | inhibition
CCCCc1ccc(S(=O)(=O)NC(=O)C2(C)CCN2C(=O)c2c(C)noc2C)cc1 (centres undefined) | -0.38%
Cc1ccc(O)c(CNc2nc3ccccc3[nH]2)c1 | 72.6% (active)
CCCS(=O)(=O)NC(=O)C1(C)CCCN(C(=O)c2ccnc(Cl)c2)C1 (centres undefined) | -0.05%
Nc1ccccc1Sc1cc(Cl)nnc1Cl | 1.75%
C[N+](C)(C)CCOP(=O)([O-])OC[C@H](O)CO | -0.22%
CCNC(=O)CC1C(=O)N(c2ccc(OC)cc2)C(=O)N1CCOC (centres undefined) | -0.58%
Cc1ccc(S(=O)(=O)c2c[nH]c3ccc(Cl)cc3c2=O)cc1 | 40.4% (active)
CCOc1ccc(S(=O)(=O)N2CCCCCC2)c2ccccc12 | -0.75%
COc1ccc(CCNC(=O)C2CC3Cn4c(nc5cc(C)c(C)cc54)C3N2C)cc1 (centres undefined) | 0.64%
Cc1ccc(OCCOCCOc2ccc(Br)cc2/C=N\NC(=O)c2ccncc2)cc1 | 0.03%
NC(=O)c1ccc(-c2csnn2)cc1 | -0.49%
Cc1cc(C(=O)OCC(=O)Nc2ccc(F)c(F)c2)c(C)o1 | 0.47%
CC1(C(=O)NS(=O)(=O)c2ccccc2)CCN1C(=O)C1CCCCC1 (centres undefined) | -0.08%
O=c1cc(CN2CCCCCCC2)c2c(ccc3ccccc32)o1 | 0.63%
CCO[C@H]1OC(C(=O)Nc2ccccc2)=C[C@@H](C2CC2)[C@@H]1CCCO | -0.28%
CC(=O)c1ccc(NC(=O)c2ccc(-n3cncn3)c([N+](=O)[O-])c2)cc1 | 36.6% (active)
CCOc1ccccc1C1CC(c2ccc(Cl)cc2)Nc2nc(N)nn21 (centres undefined) | 0.5%
O=C(CN1C(=O)CC(c2ccccc2)S(=O)(=O)c2ccccc21)NC1CCCC1 (centres undefined) | -0.4%
CCOc1ccc(C(C(=O)NC2CCCC2)N(C(=O)c2snc(C(N)=O)c2N)C2CCCC2)cc1 (centres undefined) | -0.03%
CCCn1c(=N)n(CC(=O)c2ccc(Cl)c(Cl)c2)c2ccccc21 | 1.04%
COCCNC(=O)CN1C(=O)CSc2ncccc21 | 0.04%
CCCNC(=O)C1(C)CCN(C(=O)c2ccc(F)cc2Cl)C1 (centres undefined) | -0.42%
O=C1COc2ccc(C(=O)COC(=O)C3CC(O)CN3S(=O)(=O)c3ccc(Cl)cc3)cc2N1 (centres undefined) | 0.64%
Cc1ccc(N(C(=O)C(F)(F)F)C(C(=O)NC2CCCCC2)c2ccncc2)cc1C (centres undefined) | -0.39%

Source: PubChem BioAssay AID624268 (The Scripps Research Institute Molecular Screening Center, 2012)
